Here are results for one compound from article PMC10772668 (Clinical and Translational Science, 2023).

Data set [1] concerns the target T1, RIPK1 (Homo sapiens, UniProt Q13546).
T1 sequence (Q13546 1-671): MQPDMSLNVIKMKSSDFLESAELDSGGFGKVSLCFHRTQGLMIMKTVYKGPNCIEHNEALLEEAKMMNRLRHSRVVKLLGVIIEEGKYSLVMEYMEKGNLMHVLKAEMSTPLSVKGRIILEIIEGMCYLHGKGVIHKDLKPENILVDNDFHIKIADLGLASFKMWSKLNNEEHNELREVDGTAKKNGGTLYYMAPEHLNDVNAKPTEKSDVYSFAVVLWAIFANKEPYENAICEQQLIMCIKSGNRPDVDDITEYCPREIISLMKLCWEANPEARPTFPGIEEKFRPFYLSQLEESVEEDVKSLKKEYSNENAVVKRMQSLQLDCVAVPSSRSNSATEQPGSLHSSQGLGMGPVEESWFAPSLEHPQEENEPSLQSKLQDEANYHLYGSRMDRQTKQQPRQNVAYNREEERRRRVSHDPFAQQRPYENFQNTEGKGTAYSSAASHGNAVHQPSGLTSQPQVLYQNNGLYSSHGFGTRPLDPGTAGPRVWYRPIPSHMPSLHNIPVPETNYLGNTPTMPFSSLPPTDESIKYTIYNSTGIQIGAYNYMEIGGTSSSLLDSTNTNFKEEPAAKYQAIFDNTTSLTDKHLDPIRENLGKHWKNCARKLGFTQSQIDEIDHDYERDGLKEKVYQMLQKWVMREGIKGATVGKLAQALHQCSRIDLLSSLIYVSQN
Kind of data set: pS166‐RIPK1 inhibition in PBMC lysates, MAD. The class given is in vivo. The conditions noted are these: MAD all dose groups. The gist of the method:
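Blood was drawn predose on day −1 or 1, on day 7, on day 14 predose and 1, 3, 5 and 8 h postdose, and once on days 15 and 16. Subjects received 14‑day oral q.d./b.i.d. dosing or placebo. PBMCs were isolated and pS166‑RIPK1 measured in lysates. Percent change from baseline was summarised as median (Q1–Q3) per dose group and time.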

A short description of data set [2]: Plasma PK, SAD. The class given is in vivo, human. The conditions noted are these: for CL/F, geometric mean (%CV): fasting. The method, boiled down: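 Healthy adults received a single fasted oral capsule dose (10–40 mg) or placebo; fasting was overnight ≥8 h and 2 h post‑dose. Plasma was sampled predose, at 10 postdose times on day 1 and once each on days 2 and 3, and quantified by HPLC‑MS (LLOQ 1 ng/mL). Cmax, Tmax, AUClast, AUC, t1/2z, CL/F and Vz/F were computed. Dose proportionality was tested with a linear model.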

Data set [3] deals with CYP3A4. Kind of data set: Plasma 4β‐hydroxycholesterol day 14/day 1 ratio. The format is in vivo, human. The conditions noted are these: repeated doses up to 20 mg b.i.d. The method, boiled down:
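MAD healthy adults received oral capsules (10 or 20 mg q.d., 15 or 20 mg b.i.d.; fasted) or placebo for 14 days. Plasma 4β‑hydroxycholesterol was measured predose on day 1 and day 14, and day 14/day 1 ratios were calculated. Geometric mean of the log‑transformed ratio with 90% CI was obtained by analysis of covariance, per dose group and overall.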

Setting [4] is: both, human, plasma, oral, 10 mg.
[5] abbreviates: both, human, plasma, oral, 20 mg.
Where [6] appears, read: both, human, plasma, oral, 30 mg.
Setting [7] is: both, human, plasma, oral, 40 mg.

For the compound `CC(C)(C(=O)N1CCOc2c(C#N)cncc2C1)C(F)F` [SAR443820], the “pS166‐RIPK1 inhibition in PBMC lysates” value was “less inhibition of RIPK1 phosphorylation” in data set [1] (48 h post last dosing) and “greater than 80%” in data set [1] (day 14, up to 24 h post last morning dosing). In addition, the “CL/F, geometric mean (%CV)” value was 8.56 (37.8) L/h in data set [2] (SAD 10 mg single dose), 8.28 (21.4) L/h in data set [2] (SAD 20 mg single dose), 12.3 (44.7) L/h in data set [2] (SAD 30 mg single dose) and 7.72 (36.1) L/h in data set [2] (SAD 40 mg single dose). Moreover, in data set [2] (SAD between 10 mg and 40 mg), the “Dose proportionality of exposure” value is “no major deviation from dose proportionality”. The Tmax – broadly, the time from dosing to the highest level – in data set [2] (both, human, plasma, oral) was 1 to 1.5 h; in data set [2] (setting [5]), 1.5 h; in data set [2] (setting [6]), 1 h; in data set [2] (setting [7]) it was 1.5 h. For the same compound, the half-life (commonly how long it takes for the measured level to halve) in data set [2] (both, human, plasma, oral) is 5.7 to 8 h; in data set [2] (setting [4]) it was 7.97 h; in data set [2] (setting [5]), 7.48 h; in data set [2] (setting [6]) it was 5.7 h; in data set [2] (setting [7]), 6.29 h. Besides, in data set [2] (setting [4]), the AUC(0-t) (as a rule, exposure summed from dosing to a finite time, without extrapolation to infinity) was determined as 1120 ng·h/mL. For the same compound, the Vd/F (as a rule, the apparent distribution volume after extravascular dosing) in data set [2] (setting [4]) is 98.4 L; in data set [2] (setting [5]) it was 89.4 L; in data set [2] (setting [6]), 101 L; in data set [2] (setting [7]) it was 70.1 L. In addition, in data set [2] (setting [5]), the Cmax (usually the maximum level reached in the sampled fluid or tissue) amounted to 241 ng/mL. Also, the “Potential for CYP3A4 induction” value in data set [3] is “no potential for CYP3A4 induction”.
